The source made the active and inactive calls.
Experiments:
Rattus norvegicus [1] = assay: Antiarthritic activity in CFA-induced Sprague-Dawley rat rheumatoid arthritis model assessed as increase in tolerated weight on ipsilateral paw at 1 mg/kg, po measured at 60 mins by paw pressure test; format: functional, organism-based
Outline: (§1)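 Rats: Sprague Dawley, 200-250 g, given 50 μl CFA intra-articularly into the tibiotarsal joint; controls got saline. On day 14, compounds in 1% CMC were given orally. An analgesimeter applied increasing pressure to the dorsal hind paw with a blunt conical probe until vocalization or withdrawal, read in grams, cut-off 120 g. Rats below 40 g or above 75 g before dosing were excluded. Values are mean (S.E.M.) of 8 rats from 2 experiments.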

Carbonic anhydrase 9 = Carbonic anhydrase 9 (Homo sapiens, UniProt Q16790); assay: Inhibition of recombinant human carbonic anhydrase-9 catalytic domain incubated for 15 mins by stopped-flow CO2 hydrase assay
Rattus norvegicus [2] = assay: Antiarthritic activity in CFA-induced Sprague-Dawley rat rheumatoid arthritis model assessed as tolerated weight on ipsilateral paw at 0.1 mg/kg, po measured at 15 mins by paw pressure test (reference value: 43.5 +/- 0.5 g); format: functional; outline: as §1
Carbonic anhydrase 12 = Carbonic anhydrase 12 (Homo sapiens, UniProt O43570); assay: Inhibition of recombinant human carbonic anhydrase-12 incubated for 15 mins by stopped-flow CO2 hydrase assay
Sequence of Carbonic anhydrase 12 (O43570 whole entry): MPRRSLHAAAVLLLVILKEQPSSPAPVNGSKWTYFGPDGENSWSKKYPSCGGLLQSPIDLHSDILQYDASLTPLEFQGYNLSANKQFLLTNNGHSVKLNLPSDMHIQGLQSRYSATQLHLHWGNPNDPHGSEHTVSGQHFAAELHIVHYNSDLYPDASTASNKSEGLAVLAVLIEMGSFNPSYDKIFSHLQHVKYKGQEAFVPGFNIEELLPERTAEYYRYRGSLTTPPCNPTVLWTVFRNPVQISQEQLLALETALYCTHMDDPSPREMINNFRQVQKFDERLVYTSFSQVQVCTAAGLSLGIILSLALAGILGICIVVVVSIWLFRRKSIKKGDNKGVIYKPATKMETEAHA

Rattus norvegicus [3] = species: Rattus norvegicus; assay: Change in pain threshold of contralateral paw of CFA-induced Sprague-Dawley rat rheumatoid arthritis model by paw pressure test; format: organism-based; details: in vivo; outline: as §1
Carbonic anhydrase 1 = Carbonic anhydrase 1 (Homo sapiens, UniProt P00915); assay: Inhibition of recombinant human carbonic anhydrase-1 incubated for 15 mins by stopped-flow CO2 hydrase assay
Sequence of Carbonic anhydrase 1 (P00915 whole entry): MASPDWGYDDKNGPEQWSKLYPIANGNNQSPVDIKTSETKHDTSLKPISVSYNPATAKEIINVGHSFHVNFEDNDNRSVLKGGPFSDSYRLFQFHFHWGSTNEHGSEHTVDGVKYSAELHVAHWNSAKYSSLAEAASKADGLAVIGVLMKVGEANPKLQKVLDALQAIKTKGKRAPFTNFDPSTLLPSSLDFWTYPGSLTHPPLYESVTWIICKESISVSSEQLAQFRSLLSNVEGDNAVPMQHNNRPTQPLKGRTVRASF

Rattus norvegicus [4] = assay: Antiarthritic activity in CFA-induced Sprague-Dawley rat rheumatoid arthritis model assessed as increase in tolerated weight on ipsilateral paw at 10 mg/kg, po measured up to 75 mins by paw pressure test; format: functional, organism-based; outline: as §1
Rattus norvegicus [5] = assay: Antiarthritic activity in CFA-induced Sprague-Dawley rat rheumatoid arthritis model assessed as increase in tolerated weight on ipsilateral paw at 0.1 mg/kg, po measured up to 45 mins by paw pressure test; format: functional, organism-based; outline: as §1
Rattus norvegicus [6] = assay: Antiarthritic activity in CFA-induced Sprague-Dawley rat rheumatoid arthritis model assessed as tolerated weight on ipsilateral paw at 1 mg/kg, po measured at 30 mins by paw pressure test (reference value: 43.5 +/- 0.5 g); format: functional; outline: as §1
Rattus norvegicus [7] = assay: Antiarthritic activity in CFA-induced Sprague-Dawley rat rheumatoid arthritis model assessed as difference between weight burden on contralateral and ipsilateral paw at 0.1 mg/kg, po measured at 15 to 30 mins by incapacitance test (reference value: 54.2 +/- 5.1 g); format: functional
Carbonic anhydrase 2 [8] = target: T1, Carbonic anhydrase 2 (Homo sapiens, UniProt P00918); assay: Inhibition of recombinant human carbonic anhydrase-2 incubated for 15 mins by stopped-flow CO2 hydrase assay
Rattus norvegicus [9] = assay: Antiarthritic activity in CFA-induced Sprague-Dawley rat rheumatoid arthritis model assessed as decrease in difference between weight burden on contralateral and ipsilateral paw at 0.1 mg/kg, po measured up to 45 mins by incapacitance test; format: functional, organism-based
Rattus norvegicus [10] = assay: Antiarthritic activity in CFA-induced Sprague-Dawley rat rheumatoid arthritis model assessed as tolerated weight on ipsilateral paw at 10 mg/kg, po measured at 30 mins by paw pressure test (reference value: 43.5 +/- 0.5 g); format: functional; outline: as §1
Rattus norvegicus [11] = assay: Antiarthritic activity in CFA-induced Sprague-Dawley rat rheumatoid arthritis model assessed as difference between weight burden on contralateral and ipsilateral paw at 10 mg/kg, po measured at 30 mins by incapacitance test (reference value: 54.2 +/- 5.1 g); format: functional
Carbonic anhydrase 4 = Carbonic anhydrase 4 (Homo sapiens, UniProt P22748); assay: Inhibition of recombinant human carbonic anhydrase-4 incubated for 15 mins by stopped-flow CO2 hydrase assay
Sequence of Carbonic anhydrase 4 (P22748 whole entry): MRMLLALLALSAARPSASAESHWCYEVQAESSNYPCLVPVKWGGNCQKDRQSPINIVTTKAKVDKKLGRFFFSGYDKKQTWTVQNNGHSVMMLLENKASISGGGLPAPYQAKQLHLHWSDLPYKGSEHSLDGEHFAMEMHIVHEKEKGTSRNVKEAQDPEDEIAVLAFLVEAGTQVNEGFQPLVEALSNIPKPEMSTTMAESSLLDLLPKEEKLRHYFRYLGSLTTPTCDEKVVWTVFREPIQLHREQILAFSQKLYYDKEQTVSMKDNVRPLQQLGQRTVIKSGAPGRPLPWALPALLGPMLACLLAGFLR

Rattus norvegicus [12] = assay: Antiarthritic activity in CFA-induced Sprague-Dawley rat rheumatoid arthritis model assessed as difference between weight burden on contralateral and ipsilateral paw at 1 mg/kg, po measured at 30 mins by incapacitance test (reference value: 54.2 +/- 5.1 g); format: functional
Rattus norvegicus [13] = assay: Antiarthritic activity in CFA-induced Sprague-Dawley rat rheumatoid arthritis model assessed as tolerated weight on ipsilateral paw at 1 mg/kg, po measured at 15 mins by paw pressure test (reference value: 43.5 +/- 0.5 g); format: functional; outline: as §1
Rattus norvegicus [14] = assay: Antiarthritic activity in CFA-induced Sprague-Dawley rat rheumatoid arthritis model assessed as tolerated weight on ipsilateral paw at 0.1 mg/kg, po measured up to 30 mins by paw pressure test (reference value: 43.5 +/- 0.5 g); format: functional; outline: as §1
Rattus norvegicus [15] = assay: Antiarthritic activity in CFA-induced Sprague-Dawley rat rheumatoid arthritis model assessed as decrease in difference between weight burden on contralateral and ipsilateral paw at 10 mg/kg, po measured up to 75 mins by incapacitance test; format: functional, organism-based
Rattus norvegicus [16] = assay: Antiarthritic activity in CFA-induced Sprague-Dawley rat rheumatoid arthritis model assessed as tolerated weight on ipsilateral paw at 10 mg/kg, po measured up to 30 mins by paw pressure test (reference value: 43.5 +/- 0.5 g); format: functional; outline: as §1
Rattus norvegicus [17] = assay: Antiarthritic activity in po dosed CFA-induced Sprague-Dawley rat rheumatoid arthritis model assessed as decrease in difference between weight burden on contralateral and ipsilateral paw measured up to 60 mins by incapacitance test; format: functional, organism-based
Carbonic anhydrase 2 [18] = target: T1, Carbonic anhydrase 2; assay: Potency index, ratio of acetazolamide Ki to test compound Ki for recombinant human carbonic anhydrase-2
Outline: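 Recombinant human CA, made in house, in a stopped-flow CO₂ hydration assay. Conditions: 20 mM Hepes pH 7.5, 20 mM Na₂SO₄, 0.2 mM phenol red read at 557 nm, CO₂ 1.7-17 mM. Enzyme and inhibitor were preincubated 15 min at room temperature. Initial rates were corrected for the uncatalyzed rate. Ki came from nonlinear least squares, mean of three measurements. The ratio uses the acetazolamide Ki.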

Rattus norvegicus [19] = assay: Antiarthritic activity in CFA-induced Sprague-Dawley rat rheumatoid arthritis model assessed as increase in tolerated weight on ipsilateral paw at 1 mg/kg, po measured up to 60 mins by paw pressure test; format: functional, organism-based; outline: as §1
Rattus norvegicus [20] = assay: Antiarthritic activity in CFA-induced Sprague-Dawley rat rheumatoid arthritis model assessed as increase in tolerated weight on ipsilateral paw at 10 mg/kg, po measured at 15 mins by paw pressure test; format: functional, organism-based; outline: as §1
Rattus norvegicus [21] = assay: Antiarthritic activity in CFA-induced Sprague-Dawley rat rheumatoid arthritis model assessed as decrease in difference between weight burden on contralateral and ipsilateral paw at 5.8 mg/kg, po measured up to 75 mins by incapacitance test; format: functional, organism-based
Rattus norvegicus [22] = assay: Antiarthritic activity in CFA-induced Sprague-Dawley rat rheumatoid arthritis model assessed as increase in tolerated weight on ipsilateral paw at 5.8 mg/kg, po measured at 15 mins by paw pressure test; format: functional, organism-based; outline: as §1
Rattus norvegicus [23] = assay: Antiarthritic activity in CFA-induced Sprague-Dawley rat rheumatoid arthritis model assessed as difference between weight burden on contralateral and ipsilateral paw at 1 mg/kg, po measured at 15 to 30 mins by incapacitance test (reference value: 54.2 +/- 5.1 g); format: functional
Rattus norvegicus [24] = assay: Antiarthritic activity in CFA-induced Sprague-Dawley rat rheumatoid arthritis model assessed as difference between weight burden on contralateral and ipsilateral paw at 10 mg/kg, po measured at 15 to 30 mins by incapacitance test (reference value: 54.2 +/- 5.1 g); format: functional
Rattus norvegicus [25] = assay: Antiarthritic activity in CFA-induced Sprague-Dawley rat rheumatoid arthritis model assessed as tolerated weight on ipsilateral paw at 10 mg/kg, po measured at 15 mins by paw pressure test (reference value: 43.5 +/- 0.5 g); format: functional; outline: as §1
Rattus norvegicus [26] = assay: Antiarthritic activity in CFA-induced Sprague-Dawley rat rheumatoid arthritis model assessed as decrease in difference between weight burden on contralateral and ipsilateral paw at 0.1 mg/kg, po measured up to 75 mins by incapacitance test; format: functional, organism-based
Rattus norvegicus [27] = assay: Antiarthritic activity in CFA-induced Sprague-Dawley rat rheumatoid arthritis model assessed as tolerated weight on ipsilateral paw at 1 mg/kg, po measured up to 30 mins by paw pressure test (reference value: 43.5 +/- 0.5 g); format: functional; outline: as §1
Rattus norvegicus [28] = assay: Antiarthritic activity in po dosed CFA-induced Sprague-Dawley rat rheumatoid arthritis model assessed as increase in tolerated weight on ipsilateral paw measured up to 60 mins by paw pressure test; format: functional, organism-based; outline: as §1

NS(=O)(=O)c1ccc(CCNC(=O)Cc2ccccc2Nc2c(Cl)cccc2Cl)cc1
Activity (Rattus norvegicus [1]): inactive | Ki (Carbonic anhydrase 9): 43.3 nM | Activity (Rattus norvegicus [2]): 52.5 g | Ki (Carbonic anhydrase 12): 90.2 nM | Activity (Rattus norvegicus [3]): Non-Toxic | Ki (Carbonic anhydrase 1): 68.4 nM | Activity (Rattus norvegicus [4]): Active | Activity (Rattus norvegicus [5]): Active | Activity (Rattus norvegicus [6]): 56.7 g | Activity (Rattus norvegicus [7]): 39 g | Ki (Carbonic anhydrase 2 [8]): 43.7 nM | Activity (Rattus norvegicus [9]): Active | Activity (Rattus norvegicus [10]): 66.3 g | Activity (Rattus norvegicus [11]): 14.7 g | Ki (Carbonic anhydrase 4): 8650 nM | Activity (Rattus norvegicus [12]): 20.6 g

CC(C(=O)NCCc1ccc(S(N)(=O)=O)cc1)c1cccc(C(=O)c2ccccc2)c1 (racemic)
Ki (Carbonic anhydrase 9): 39.3 nM | Activity (Rattus norvegicus [13]): 51.7 g | Activity (Rattus norvegicus [2]): 50 g | Activity (Rattus norvegicus [14]): 50 g | Ki (Carbonic anhydrase 12): 54 nM | Activity (Rattus norvegicus [3]): Non-Toxic | Activity (Rattus norvegicus [15]): Active | Activity (Rattus norvegicus [16]): 56.7 g | Ki (Carbonic anhydrase 1): 8.1 nM | Activity (Rattus norvegicus [17]): Dose-dependent effect | Activity (Rattus norvegicus [4]): Active | Activity (Rattus norvegicus [5]): Active | Activity (Rattus norvegicus [6]): 53.3 g | Ratio Ki (Carbonic anhydrase 2 [18]): 1.86 | Ki (Carbonic anhydrase 2 [8]): 6.5 nM | Activity (Rattus norvegicus [19]): Active | Activity (Rattus norvegicus [11]): 28.6 g | Activity (Rattus norvegicus [20]): Active | Ki (Carbonic anhydrase 4): 3010 nM | Activity (Rattus norvegicus [12]): 36.8 g

CC(C(=O)O)c1cccc(C(=O)c2ccccc2)c1 (centres undefined)
Activity (Rattus norvegicus [21]): Active | Activity (Rattus norvegicus [22]): Active

CC1=C(CC(=O)NCCc2ccc(S(N)(=O)=O)cc2)c2cc(F)ccc2/C1=C/c1ccc([S+](C)[O-])cc1 (centres undefined)
Activity (Rattus norvegicus [23]): 22.3 g | Ki (Carbonic anhydrase 9): 62.5 nM | Activity (Rattus norvegicus [13]): 55 g | Activity (Rattus norvegicus [24]): 8.6 g | Ki (Carbonic anhydrase 12): 94.4 nM | Activity (Rattus norvegicus [3]): Non-Toxic | Activity (Rattus norvegicus [25]): 62.5 g | Ki (Carbonic anhydrase 1): 64.9 nM | Activity (Rattus norvegicus [26]): inactive | Activity (Rattus norvegicus [17]): Dose-dependent effect | Activity (Rattus norvegicus [4]): Active | Activity (Rattus norvegicus [27]): 55 g | Ki (Carbonic anhydrase 2 [8]): 27.3 nM | Activity (Rattus norvegicus [10]): 64.2 g | Activity (Rattus norvegicus [28]): Dose-dependent effect | Ki (Carbonic anhydrase 4): 6860 nM
